In ChEMBL document CHEMBL4152279, “Synthesis, cytotoxic evaluation and target identification of thieno[2,3-d]pyrimidine derivatives with a dithiocarbamate side chain at C2 position” (Eur J Med Chem, 2018) one finds Activity and inhibition data, which are given here for one compound.

The target of assay [1] is T1, RNA-binding protein EWS (Homo sapiens) (UniProt Q01844).
T1 sequence (whole entry): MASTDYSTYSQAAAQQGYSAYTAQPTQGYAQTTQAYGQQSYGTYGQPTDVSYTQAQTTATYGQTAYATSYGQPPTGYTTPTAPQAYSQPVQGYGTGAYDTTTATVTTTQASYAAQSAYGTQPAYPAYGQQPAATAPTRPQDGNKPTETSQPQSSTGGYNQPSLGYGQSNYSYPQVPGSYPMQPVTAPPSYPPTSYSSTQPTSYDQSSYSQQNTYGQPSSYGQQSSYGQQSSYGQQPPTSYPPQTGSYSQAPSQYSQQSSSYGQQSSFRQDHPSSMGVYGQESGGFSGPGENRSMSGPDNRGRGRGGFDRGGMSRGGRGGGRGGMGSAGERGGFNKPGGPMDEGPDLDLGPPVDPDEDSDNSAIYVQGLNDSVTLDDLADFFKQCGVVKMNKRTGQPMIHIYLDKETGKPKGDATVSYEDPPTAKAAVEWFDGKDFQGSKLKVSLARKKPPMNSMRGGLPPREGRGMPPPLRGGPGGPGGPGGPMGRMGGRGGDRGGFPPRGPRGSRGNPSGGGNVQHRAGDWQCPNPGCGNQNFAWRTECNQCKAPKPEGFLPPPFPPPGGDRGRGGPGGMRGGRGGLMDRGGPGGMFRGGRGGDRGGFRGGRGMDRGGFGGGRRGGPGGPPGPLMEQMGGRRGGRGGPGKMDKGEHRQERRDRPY
The assay is described as follows: Binding affinity to RNA-binding protein EWS isoform 6 in human A549 cells at 0.15 mM after 4 hrs by HPLC-MS based pull down assay relative to control. Type of assay: cell-based. A digest of the protocol:
(§1)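 A549 lysate in NETN buffer (pH 8.0, 0.5% NP-40) incubated with biotinylated probe (0.15 mM final) 4 h at 4 °C, with biotin or control probe as comparators. Streptavidin Dynabeads 1 h at 4 °C, six NETN washes, proteins eluted by boiling in SDS buffer. After trypsin digestion, identification by LC-MS/MS on Q Exactive HF.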

Assay [2] has as its system A549. Nature of the assay: Binding affinity to tubulin alpha-3E in human A549 cells at 0.15 mM after 4 hrs by HPLC-MS based pull down assay relative to control. It is filed as cell-based. A digest of the protocol:
as §1

The test system of assay [3] is A549. The assay is described as follows: Binding affinity to tubulin beta in human A549 cells at 0.15 mM after 4 hrs by HPLC-MS based pull down assay relative to control. It is filed as cell-based. In a few lines: as §1
Assay [4] deals with Probable ATP-dependent RNA helicase DDX17 (Homo sapiens) (UniProt Q92841). Nature of the assay: Binding affinity to DDX17 in human A549 cells at 0.15 mM after 4 hrs by HPLC-MS based pull down assay relative to control. It is filed as cell-based. A digest of the protocol:
as §1

The target in assay [5] is Ubiquitin carboxyl-terminal hydrolase 10 (Homo sapiens) (UniProt Q14694). The assay is described as follows: Binding affinity to ubiquitin carboxyl-terminal hydrolase 10 isoform-2 in human A549 cells at 0.15 mM after 4 hrs by HPLC-MS based pull down assay relative to control. It is filed as cell-based. A digest of the protocol:
as §1

In assay [6] the target is Serine/arginine-rich splicing factor 9 (Homo sapiens) (UniProt Q13242). The assay is described as follows: Binding affinity to serine/arginine-rich-splicing factor 9 in human A549 cells at 0.15 mM after 4 hrs by HPLC-MS based pull down assay relative to control. Type of assay: cell-based. A digest of the protocol:
as §1

For assay [7], the target named is T1, RNA-binding protein EWS (Homo sapiens). Nature of the assay: Binding affinity to RNA-binding protein EWS in human A549 cells at 0.15 mM after 4 hrs by HPLC-MS based pull down assay relative to control. It is filed as cell-based. A digest of the protocol: as §1
The test system of assay [8] is A549. The assay is described as follows: Binding affinity to tubulin alpha in human A549 cells immunoblot based based pull down assay. It is filed as cell-based. In a few lines:
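A549 lysate in NETN buffer incubated with biotin, biotinylated probe or control probe at 4 °C, then streptavidin Dynabeads 1 h at 4 °C. Beads washed six times, bound proteins run on SDS-PAGE and immunoblotted for α-tubulin.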

For assay [9], the species on record is Sus scrofa. Nature of the assay: Inhibition of vinblastine binding to porcine tubulin treated 2 hrs post colchicine treatment by pull down assay. In a few lines: (§2)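 Porcine neuronal tubulin was preincubated with excess taxol, colchicine, vinblastine or nocodazole for 2 h at 4 °C. Biotinylated probe was then added in NETN buffer, followed by streptavidin Dynabead pull-down for 1 h at 4 °C and six washes. Bound α-tubulin was detected by SDS–PAGE and immunoblot. Three independent experiments.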

The species named for assay [10] is Sus scrofa. Nature of the assay: Inhibition of nocodazole binding to porcine tubulin treated 2 hrs post colchicine treatment by pull down assay. A digest of the protocol: as §2
For assay [11], the species on record is Sus scrofa. The assay is described as follows: Inhibition of taxol binding to porcine tubulin treated 2 hrs post colchicine treatment by pull down assay. A digest of the protocol: as §2
The species named for assay [12] is Sus scrofa. Nature of the assay: Inhibition of vinblastine binding to porcine tubulin preincubated with tubulin followed by vinblastine treatment measured after 2 hrs by immunoblot analysis.
Assay [13] is filed under the species Sus scrofa. The assay is described as follows: Inhibition of nocodazole binding to porcine tubulin preincubated with tubulin followed by nocodazole treatment measured after 2 hrs by immunoblot analysis.
Assay [14] is filed under the species Sus scrofa. The assay is described as follows: Inhibition of taxol binding to porcine tubulin preincubated with tubulin followed by taxol treatment measured after 2 hrs by immunoblot analysis.

Molecules are shown by their SMILES. Calls of active or inactive are those of the source. The calls are words filed in the database; no cut-off is given here.

Chain of Ubiquitin carboxyl-terminal hydrolase 10 (Homo sapiens) (Q14694 whole entry, canonical isoform): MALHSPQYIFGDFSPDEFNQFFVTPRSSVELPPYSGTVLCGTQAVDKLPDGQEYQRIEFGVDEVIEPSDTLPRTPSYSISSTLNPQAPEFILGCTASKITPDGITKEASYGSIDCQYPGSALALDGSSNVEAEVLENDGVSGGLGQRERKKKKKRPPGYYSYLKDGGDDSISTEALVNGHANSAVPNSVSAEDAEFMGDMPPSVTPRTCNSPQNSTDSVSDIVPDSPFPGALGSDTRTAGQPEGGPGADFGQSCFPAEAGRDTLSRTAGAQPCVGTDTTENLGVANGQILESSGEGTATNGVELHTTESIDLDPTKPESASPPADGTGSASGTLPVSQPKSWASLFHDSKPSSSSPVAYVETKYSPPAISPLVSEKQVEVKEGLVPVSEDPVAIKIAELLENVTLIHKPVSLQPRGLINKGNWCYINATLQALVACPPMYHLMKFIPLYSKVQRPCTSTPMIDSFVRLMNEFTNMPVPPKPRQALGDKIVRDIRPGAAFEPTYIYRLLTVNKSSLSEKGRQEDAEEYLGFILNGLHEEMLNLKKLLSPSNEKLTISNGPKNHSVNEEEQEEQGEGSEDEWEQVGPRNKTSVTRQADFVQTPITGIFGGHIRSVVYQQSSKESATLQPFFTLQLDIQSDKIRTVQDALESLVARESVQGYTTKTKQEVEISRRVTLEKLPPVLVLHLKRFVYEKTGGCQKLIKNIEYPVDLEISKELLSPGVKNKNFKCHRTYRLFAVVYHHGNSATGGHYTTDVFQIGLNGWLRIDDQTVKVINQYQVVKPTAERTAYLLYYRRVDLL
Chain of Serine/arginine-rich splicing factor 9 (Homo sapiens) (Q13242 whole entry): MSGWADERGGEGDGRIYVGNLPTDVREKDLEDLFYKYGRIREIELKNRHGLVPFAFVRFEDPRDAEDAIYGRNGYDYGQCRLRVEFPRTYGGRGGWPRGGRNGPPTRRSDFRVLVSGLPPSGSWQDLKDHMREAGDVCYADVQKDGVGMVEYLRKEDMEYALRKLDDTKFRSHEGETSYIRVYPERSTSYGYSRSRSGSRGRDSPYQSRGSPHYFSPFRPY
Chain of Probable ATP-dependent RNA helicase DDX17 (Homo sapiens) (Q92841 whole entry): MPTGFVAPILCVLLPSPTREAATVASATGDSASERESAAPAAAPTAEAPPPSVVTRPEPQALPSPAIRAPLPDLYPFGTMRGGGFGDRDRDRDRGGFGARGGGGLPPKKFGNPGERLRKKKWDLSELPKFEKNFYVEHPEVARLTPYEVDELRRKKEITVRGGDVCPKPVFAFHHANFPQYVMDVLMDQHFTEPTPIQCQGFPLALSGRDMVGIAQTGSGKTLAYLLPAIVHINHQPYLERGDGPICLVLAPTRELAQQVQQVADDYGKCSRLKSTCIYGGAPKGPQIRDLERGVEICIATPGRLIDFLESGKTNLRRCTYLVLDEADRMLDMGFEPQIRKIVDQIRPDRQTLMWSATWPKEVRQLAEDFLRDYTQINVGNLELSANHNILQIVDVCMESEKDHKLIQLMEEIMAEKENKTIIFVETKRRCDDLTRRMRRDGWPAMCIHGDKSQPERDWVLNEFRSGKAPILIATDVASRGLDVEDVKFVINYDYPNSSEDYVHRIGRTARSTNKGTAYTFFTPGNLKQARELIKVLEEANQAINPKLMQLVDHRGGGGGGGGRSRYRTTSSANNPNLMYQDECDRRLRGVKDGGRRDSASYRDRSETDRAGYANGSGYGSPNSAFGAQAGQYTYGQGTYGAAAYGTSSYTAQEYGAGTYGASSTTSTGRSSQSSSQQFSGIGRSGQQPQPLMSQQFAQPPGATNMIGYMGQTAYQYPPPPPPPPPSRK

Regarding `Cc1cc2c(=O)[nH]c(CSC(=S)N(CCCNC(=O)CCCC[C@@H]3SC[C@@H]4NC(=O)N[C@@H]43)Cc3ccc(C#N)cc3)nc2s1`, the Activity came to 40.5% in assay [1]; 15.3% in the assay with A549 [2]; 35.7% with A549 [3]; 52.8% in [4]; 42.8% in assay [5]; 63.8% in assay [6]. For the same compound, in assay [7], the Activity came out at 55.8%. Moreover, in the assay with A549 [8], the outcome was Active. For the same compound, the inhibition entry in the assay filed under Sus scrofa [9], in the assay filed under Sus scrofa [10], in the assay listed under Sus scrofa [12] and in the assay filed under Sus scrofa [13] was “Active” in each case. Besides, the inhibition result in the assay listed under Sus scrofa [11] and in the assay listed under Sus scrofa [14] was “inactive” throughout.
